Measured values of several laboratories.
Each line is one published result; the experiments were not run side by side.
Organism: Escherichia coli
Effect on: microbial growth

| Compound | assay | system | conditions | MIC |
| --- | --- | --- | --- | --- |
| Cc1[nH]c(C(=O)Nc2ccc(C(=O)NCc3n[nH]c(=O)o3)cc2N2CCNCC2)c(Cl)c1Cl.Cl | broth dilution | ATCC25922 |  | > 32 µg/mL |
| COc1ccc(C2c3c(C)nn(-c4ccccc4)c3NN2C(=O)c2ccncc2)cc1 (stereo not drawn) |  | MTCC739 | 24 h | 32 µg/mL |
| Cc1[nH]c(C(=O)Nc2ccc(C(=O)NCC(=O)O)cc2N2CC[C@H](NC(=O)OC(C)(C)C)C2)c(Cl)c1Cl | broth dilution | ATCC25922 |  | > 32 µg/mL |
| C[C@@H](O)[C@H]1C(=O)N2C(C(=O)O)=C(SCCNC=N)C[C@H]12 | broth dilution |  |  | ≤ 0.06 µg/mL |
| Cc1nn(-c2ccccc2)c2c1C(c1ccc(O)cc1)N(C(=O)c1ccncc1)N2 (stereo not drawn) |  | MTCC739 | 24 h | 16 µg/mL |
| CO/N=C(\C(=O)N[C@@H]1C(=O)N2C(C(=O)O)=C(CSc3nc(=O)c(O)nn3C)CS[C@H]12)c1csc(N)n1 | broth dilution |  |  | ≤ 0.5 µg/mL |
| CC(O)CSc1nnc(-c2cc3c(ccc4ccccc43)o2)n1-c1ccccc1 (stereo not drawn) |  |  |  | 16000 µg/mL |
| Nc1ccccc1OC(=O)C=Cc1ccc(O)c(O)c1 | broth dilution | ATCC25922 |  | 8 µg/mL |
| Cc1[nH]c(C(=O)Nc2ccc(C(=O)NCC(=O)O)cc2N2CC[C@@H](N)C2)c(Cl)c1Cl.Cl | broth dilution | ATCC25922 |  | > 32 µg/mL |
| CC(O)CSc1nnc(Cn2cnc3c2c(=O)n(C)c(=O)n3C)n1-c1ccccc1 (stereo not drawn) |  |  |  | 15000 µg/mL |
| CC(C)(C)OC(=O)N[C@H]1CCN(c2cc(C(=O)NCC(=O)O)ccc2NC(=O)c2cc(Br)c(Br)[nH]2)C1 | broth dilution | ATCC25922 |  | > 32 µg/mL |
| C[C@@H](O)[C@H]1C(=O)N2C(C(=O)O)=C(S[C@@H]3CN[C@H](C(=O)N(C)C)C3)[C@H](C)[C@H]12 | broth dilution |  |  | ≤ 0.06 µg/mL |
| CC(C)NCC(COc1cccc2ccccc12)OC(=O)C=Cc1ccc(O)c(O)c1 (stereo not drawn) | broth dilution | ATCC25922 |  | 64 µg/mL |
| O=C(O)c1cn(C2CC2)c2cc(N3CCNCC3)c(F)cc2c1=O |  | MTCC739 | 24 h | 32 µg/mL |
| COc1cc(Cc2cnc(N)nc2N)cc(OC)c1OC | broth dilution | ATCC25922 |  | 8 µg/mL |
| O=C(O)c1cn(C2CC2)c2cc(N3CCNCC3)c(F)cc2c1=O |  | K12, MG1655 |  | 2 µM |
| Cc1ccc(-c2nnc(SCC(C)O)n2-c2ccccc2)cc1 (stereo not drawn) |  |  |  | 12500 µg/mL |
| CC1(C)S[C@@H]2[C@H](NC(=O)[C@H](N)c3ccccc3)C(=O)N2[C@H]1C(=O)O |  |  | 24 h | 5 to 10 µM |
| O=C(C=Cc1ccc(O)c(O)c1)Oc1cccc2cccnc12 | broth dilution | ATCC25922 |  | 4 µg/mL |
| Cl.N[C@@H]1CCN(c2cc(C(=O)NCC(=O)O)ccc2NC(=O)c2cc(Br)c(Br)[nH]2)C1 | broth dilution | ATCC25922 |  | > 32 µg/mL |
| CC(C)(O/N=C(\C(=O)N[C@@H]1C(=O)N2C(C(=O)[O-])=C(C[n+]3ccccc3)CS[C@H]12)c1csc(N)n1)C(=O)O | broth dilution |  |  | 0.125 µg/mL |
| Cc1nn(-c2ccccc2)c2c1C(c1ccc([N+](=O)[O-])cc1)N(C(=O)c1ccncc1)N2 (stereo not drawn) |  | MTCC739 | 24 h | 32 µg/mL |
| C[C@@H](O)[C@H]1C(=O)N2C(C(=O)O)=C(S[C@@H]3CN[C@H](C(=O)N(C)C)C3)[C@H](C)[C@H]12 | broth dilution | ATCC25922 | 20 h | < 0.5 µg/mL |
| CC1(C)S[C@@H]2[C@H](NC(=O)[C@H](N)c3ccc(O)cc3)C(=O)N2[C@H]1C(=O)O | broth dilution |  |  | ≤ 0.06 µg/mL |
| Cc1[nH]c(C(=O)Nc2ccc(-c3n[nH]c(=O)o3)cc2N2CC[C@H](N)C2)c(Cl)c1Cl.Cl | broth dilution | ATCC25922 |  | 8 µg/mL |
| O=C(C=Cc1ccc(O)c(O)c1)OCCc1ccccc1 | broth dilution | ATCC25922 |  | 32 µg/mL |
| Cl.O=C(O)CNC(=O)c1ccc(NC(=O)c2cc(Br)c(Br)[nH]2)c(N2CCNCC2)c1 | broth dilution | ATCC25922 |  | > 32 µg/mL |
| C[C@@H](O)[C@H]1C(=O)N2C(C(=O)O)=C(S[C@@H]3CN[C@H](C(=O)Nc4cccc(C(=O)O)c4)C3)[C@H](C)[C@H]12 | broth dilution |  |  | ≤ 0.125 µg/mL |
| Cc1ccccc1NC(=O)C=Cc1ccc(O)c(O)c1 | broth dilution | ATCC25922 |  | 4 µg/mL |
| Cc1[nH]c(C(=O)Nc2ccc(C(=O)NCC(=O)O)cc2N2CCNCC2)c(Cl)c1Cl.Cl | broth dilution | ATCC25922 |  | > 32 µg/mL |
